Screening data as filed in PubChem BioAssay.
The full list was thinned out, with hits kept by preference.
CHOP UPR activ: activators of apoptotic arm of unfolded protein response (CHOP). activation, % at 10 µM. CHO-CHOP luciferase reporter, UPR activation, luminescence; percent of tunicamycin response over DMSO baseline. 330,000 tested, 0.34% active;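 active = at 10 µM dose, activation of 40% or more, normalized to positive control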;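 note: 100% = tunicamycin at 10 µg/mL and 0% = DMSO alone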
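Dosing – one dose, 10 µM in 0.5% DMSO · System – CHO-CHOP cells, stable luciferase reporter of PERK-eIF2a-CHOP signalling · Input – 500 cells/well · Control set – tunicamycin 10 µg/mL final as positive, DMSO-only wells as negative · Timing – 6 h compound treatment, 37 °C · Measure – % activation vs tunicamycin · Technique – luminescence read with Steady-Glo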
TLR4-MyD88 BLA: TLR4-MyD88 interaction inhibition in cells. O00206+Q99836. HeLa CL3-4 TLR4/MyD88 BLA complementation, FRET ratio. inhibition, % at 8.4 µM. 200,000 tested, 0.18% active; in the data active = inhibition above about 25%;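 note: 0% = vehicle and 100% = reference inhibitor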
NOD2 RIPK2 PPI: NOD2-RIPK2 protein interaction inhibition | O43353 | 360,000 tested, 0.38% active | CHO BLA complementation NOD2-RIPK2, CCF4 ratio | inhibition, % at 4.98 µM; in the data active = inhibition above about 21%;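 note: 0% = vehicle only and 100% = reference blocker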
XBP1 UPR activ: activators of adaptive arm of unfolded protein response (XBP1); CHO-XBP1 luciferase reporter, IRE1-XBP1 UPR activation, luminescence; percent of tunicamycin response, DMSO as zero; activation, % at 20 µM; 330,000 tested, 0.33% active; AID 463104;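 active = versus positive control, 20 µM dose yields 30% or more activation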;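 note: 100% = tunicamycin at 10 µg/mL and 0% = DMSO only wells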
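Material: CHO cell line with stable XBP1 luciferase reporter; schedule: 16-18 h cell attachment at 37 °C, then 6 h compound exposure; signal: glow luminescence from Steady-Glo reagent; medium: serum-containing F12 medium, 10% FBS; benchmarks: tunicamycin 10 µg/mL and vehicle-only wells; read-out: percent activation relative to tunicamycin reference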
TLR9-MyD88 block: blocks human TLR9 binding to MyD88. Q9NR96+Q99836. CHO BLA complementation TLR9-MyD88, CCF4 FRET ratio. inhibition, % at 4.98 µM. 340,000 tested, 0.21% active. AID 504734;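 active = inhibition above the mean over all tested compounds plus 3 SD, cut at about 21% in these data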;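 note: 0% = DMSO only wells and 100% = clavulanate BLA inhibitor control wells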
CHOP inhibitor: inhibitors of CHOP induction in ER stress response; inhibition, % at 10 µM; 220,000 tested, 3.8% active; CHO-K1 CHOP-promoter luciferase, tunicamycin-induced, 15-18 h;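 active = compounds that reduced the stress-induced luciferase reporter signal by more than about 70% of percent inhibition, limit read from the data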;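 note: 0% = tunicamycin plus vehicle and 100% = wells without tunicamycin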
NOD2-RIPK2 conf: NOD2-RIPK2 interaction inhibition confirmed | 1,200 tested, 70% active | shares compounds with NOD2 RIPK2 PPI | CHO cells, NOD2-RIPK2 BLA complementation, CCF4 FRET | inhibition, % at 4.98 µM;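 active = mean inhibition across replicates above a set limit taken from the earlier primary screen, cut at about 21% in these data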;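 note: 0% = DMSO-only wells and the high end = clavulanate BLA-blocked wells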
BLA counter: NOD2-RIPK2 counterscreen BLA reporter activity; shares compounds with NOD2 RIPK2 PPI; CHO BLA reporter, CCF4 FRET ratio; inhibition, % at 4.98 µM; 1,200 tested, 57% active; AID 624371;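 active = mean inhibition above the low-control mean inhibition plus three low-control SD, cut at about 11% in these data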;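 note: 0% = DMSO only wells and 100% = clavulanate high control wells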
Starred values were filed as active, the others as inactive; ! = a repeat was not active.

What do the screens show for `Cc1ccc(S(=O)(=O)NCCN2CCOCC2)c(C)c1C`?
CHOP UPR activ: 1; TLR4-MyD88 BLA: -8; NOD2 RIPK2 PPI: 72*; XBP1 UPR activ: -1; TLR9-MyD88 block: -3; CHOP inhibitor: 34; NOD2-RIPK2 conf: -6; BLA counter: -7

Results for CCOC(=O)C1=C(c2ccccc2)N=c2s/c(=C\c3ccc(O)cc3)c(=O)n2C1c1cccs1 (configuration not stated) ?
CHOP UPR activ: 0; TLR4-MyD88 BLA: 20; NOD2 RIPK2 PPI: 25*; XBP1 UPR activ: -1; TLR9-MyD88 block: -5; CHOP inhibitor: 68; NOD2-RIPK2 conf: 31*; BLA counter: 42*

How did CC[C@]12c3[nH]c4cc(CCC(=O)N(C)C)ccc4c3CCN1C(=O)[C@@H](CC(=O)NC(C)(C)C)C[C@@H]2C(=O)N1CCN(C(=O)c2ccco2)CC1 do in these assays?
CHOP UPR activ: 3; NOD2 RIPK2 PPI: 0; XBP1 UPR activ: -2; TLR9-MyD88 block: -9

Results for Cc1cccc(S(=O)(=O)NC(=O)C2(C)CCN2C(=O)C/C=C/c2ccccc2)c1 (configuration not stated) ?
NOD2 RIPK2 PPI: -1

Results for Cc1c(O)ccc2cc(S(=O)(=O)c3ccccc3)c(=O)oc12 ?
CHOP UPR activ: 0; NOD2 RIPK2 PPI: 34*; XBP1 UPR activ: -2; TLR9-MyD88 block: -1; NOD2-RIPK2 conf: 33*; BLA counter: 58*

What do the screens show for `Cc1cccc(C)c1NC(=O)C(c1cccc2ccccc12)n1c(=O)c(-c2cc3ccccc3[nH]2)nc2ccccc21` (configuration not stated)?
NOD2 RIPK2 PPI: 42*; NOD2-RIPK2 conf: 38*; BLA counter: 64*

How did O=C(Cc1cccc2ccccc12)N1CCCc2ccccc21 do in these assays?
CHOP UPR activ: -2; TLR4-MyD88 BLA: 10; NOD2 RIPK2 PPI: 24*; XBP1 UPR activ: -4; TLR9-MyD88 block: 0; CHOP inhibitor: 12; NOD2-RIPK2 conf: 11; BLA counter: 6

How did CC(=O)CSc1nc2ccc(Nc3nc(N4CCOCC4)nc(N4CCOCC4)n3)cc2s1 do in these assays?
CHOP UPR activ: 1; TLR4-MyD88 BLA: 1; NOD2 RIPK2 PPI: 1; XBP1 UPR activ: 2; TLR9-MyD88 block: -9; CHOP inhibitor: -25

Results for COc1ccccc1Cc1c(C(C)(C)C)nc2cc(C)c(Br)c(C)n12 ?
NOD2 RIPK2 PPI: 24*; NOD2-RIPK2 conf: -3; BLA counter: 12*

How did C=C(CN(C)C)C(=O)c1ccc(OC2OC(COC(C)=O)C(OC(C)=O)C(OC(C)=O)C2OC(C)=O)cc1 (configuration not stated) do in these assays?
NOD2 RIPK2 PPI: 27*; TLR9-MyD88 block: 8; NOD2-RIPK2 conf: 74*; BLA counter: 24*

What do the screens show for `CN(C)CCN(C)C1CN(C2CCCC2)S(=O)(=O)C1` (configuration not stated)?
NOD2 RIPK2 PPI: 2

Results for COc1ccc(C(=O)NC(=S)NC(C)C)cc1Br ?
CHOP UPR activ: 1; TLR4-MyD88 BLA: 2; NOD2 RIPK2 PPI: 3; XBP1 UPR activ: 3; TLR9-MyD88 block: 9; CHOP inhibitor: 32

Results for CC(=O)Oc1ccccc1Cn1c(C)c(C(=O)NCc2ccc(F)cc2)sc1=O ?
NOD2 RIPK2 PPI: 5

What do the screens show for `CCNC(=O)C1(C)CCN(Cc2cccc(C(F)(F)F)c2)C1` (configuration not stated)?
NOD2 RIPK2 PPI: -12

How did COc1ccc(NC2CCCN(C(=O)CN3C(=O)c4ccccc4C3=O)C2)cc1OC (configuration not stated) do in these assays?
CHOP UPR activ: 0; NOD2 RIPK2 PPI: 5; XBP1 UPR activ: -3; TLR9-MyD88 block: 1

Results for CCCCNC(=O)C(C)N(CCN(C)C)C(=O)CCCN1C(=O)NC(c2ccc([N+](=O)[O-])cc2)C(C(=O)OCc2ccccc2)=C1C (configuration not stated) ?
CHOP UPR activ: 2; NOD2 RIPK2 PPI: 22*; XBP1 UPR activ: -2; TLR9-MyD88 block: 0; NOD2-RIPK2 conf: 2; BLA counter: -13

Results for CC(=O)NC(c1cccc(F)c1)c1nc(-c2ccc3ccccc3c2)cs1 (configuration not stated) ?
NOD2 RIPK2 PPI: -1

How did COc1ccc(COc2cc(-c3cccc(OC)c3)nc3ccc(N)cc23)cc1 do in these assays?
CHOP UPR activ: 12; TLR4-MyD88 BLA: -5; NOD2 RIPK2 PPI: 31*; XBP1 UPR activ: 9; TLR9-MyD88 block: 4; CHOP inhibitor: -61; NOD2-RIPK2 conf: 11; BLA counter: 15*

What do the screens show for `CSc1nc2c(cc1C#N)CCC2`?
CHOP UPR activ: 1; NOD2 RIPK2 PPI: -4; XBP1 UPR activ: -1; TLR9-MyD88 block: 8; CHOP inhibitor: 23

Results for Cc1ccc(-c2noc(CCC(=O)NCCCN3CCN(c4cccc(Cl)c4)CC3)n2)cc1 ?
CHOP UPR activ: 4; TLR4-MyD88 BLA: -4; NOD2 RIPK2 PPI: 29*; XBP1 UPR activ: -2; TLR9-MyD88 block: -5; CHOP inhibitor: 61; NOD2-RIPK2 conf: 15; BLA counter: -1

Results for CC(=NNC(=O)c1ccncc1)c1ccc(Cl)cc1Cl ?
NOD2 RIPK2 PPI: 4; TLR9-MyD88 block: 7

Results for Cc1ccccc1-c1nc(CS(=O)(=O)CC(=O)NCCCN2CCN(C)CC2)c(C)o1 ?
CHOP UPR activ: -1; NOD2 RIPK2 PPI: -1; XBP1 UPR activ: -6; TLR9-MyD88 block: 5

Results for O=C(COc1ccc(S(=O)(=O)N2CCOCC2)cc1Cl)NCC1CCCO1 (configuration not stated) ?
CHOP UPR activ: -1; NOD2 RIPK2 PPI: 46*; XBP1 UPR activ: -2; TLR9-MyD88 block: -7; NOD2-RIPK2 conf: -2; BLA counter: -4

What do the screens show for `COc1ccccc1N1C(=O)C2C(C(=O)c3ccccc3)=NN(c3ccc(C)cc3)C2C1=O` (configuration not stated)?
CHOP UPR activ: 1; NOD2 RIPK2 PPI: 27*; XBP1 UPR activ: 11; CHOP inhibitor: -10; NOD2-RIPK2 conf: 67*; BLA counter: 67*
